Results gathered from unrelated publications.
Lines come from different studies, so protocols differ.
Target: Membrane-associated tyrosine- and threonine-specific cdc2-inhibitory kinase (PKMYT1, Homo sapiens, UniProt Q99640)
Sequence (Q99640 1-499, as in one of the studies): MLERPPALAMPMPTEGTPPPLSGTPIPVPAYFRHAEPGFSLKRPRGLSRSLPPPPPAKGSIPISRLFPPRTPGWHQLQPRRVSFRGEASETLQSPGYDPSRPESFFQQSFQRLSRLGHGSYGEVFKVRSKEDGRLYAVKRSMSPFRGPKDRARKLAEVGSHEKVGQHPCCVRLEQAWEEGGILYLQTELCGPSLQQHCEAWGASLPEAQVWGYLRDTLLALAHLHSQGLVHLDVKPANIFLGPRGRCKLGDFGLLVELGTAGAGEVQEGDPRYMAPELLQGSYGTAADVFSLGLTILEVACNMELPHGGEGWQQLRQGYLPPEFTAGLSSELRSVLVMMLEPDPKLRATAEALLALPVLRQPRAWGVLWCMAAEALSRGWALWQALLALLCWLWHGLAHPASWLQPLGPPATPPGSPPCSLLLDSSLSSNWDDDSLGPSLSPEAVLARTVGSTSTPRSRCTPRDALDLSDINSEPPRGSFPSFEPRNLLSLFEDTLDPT

O=C1CCc2cc(Nc3cc(OC4CCOCC4)c([N+](=O)[O-])cc3Cl)ccc2N1
remaining binding (cell-free assay, competition with immobilised ligand; 1 µM): 79%

CN(C)c1ncc(F)c(-c2cnn3ncccc23)n1
remaining binding (binding; 1 µM): 97%

CN1CCN(c2cnc3c(C4CCN(C(=O)c5ccc(OC(F)(F)F)cc5N)CC4)ncnc3c2)CC1
remaining binding (cell-free assay, competition with immobilised ligand; 1 µM): 100%

O=C(NCC1CCOCC1)c1n[nH]cc1NC(=O)c1c(F)cccc1F
remaining binding (binding, competition with immobilised ligand; 1 µM): 72%

COc1cc(-c2cn(C3CCc4ccccc4N(CC(F)(F)F)C3=O)nn2)ccc1-n1ccc(C)n1 (centres unmarked)
remaining binding (cell-free assay, competition with immobilised ligand; 1 µM): 100%

O=C(NCCCN1CCOCC1)c1ccc(Nc2nccc(-c3cc4ccccc4s3)n2)cc1
remaining binding (binding, competition with immobilised ligand; 1 µM): 84%

CNC(=O)[C@@H]1CC[C@@H](n2c(-c3ccc4cnccc4c3)nc3ccc(C(=O)NCc4cccc(C(N)=O)c4)cc32)C1
remaining binding (binding, competition with immobilised ligand; 1 µM): 100%

CN(c1nccc(-c2cnn3ncccc23)n1)C1CC1
remaining binding (binding; 1 µM): 88%

COc1cnc(Nc2cccc(S(N)(=O)=O)c2)nc1N1CCN(c2ccccc2)CC1
remaining binding (binding, competition with immobilised ligand; 1 µM): 89%

CCC(=O)N[C@@H]1CC[C@H](C(=O)N(C)c2ccc(-c3nc4ccccc4o3)cc2)C1
remaining binding (cell-free assay, competition with immobilised ligand; 1 µM): 100%

C[C@H]1CCN(c2nccc(-c3cnn4ncccc34)n2)C1
remaining binding (binding; 1 µM): 100%

O=C(NCCCN1CCOCC1)c1ccc(Nc2ncc(Cl)c(-c3ccc(Cl)s3)n2)cc1
remaining binding (binding, competition with immobilised ligand; 1 µM): 100%

O=C(Nc1cccnn1)N1CC(C/C=C/c2cncc(Oc3ccc(C(F)(F)F)cn3)n2)C1
remaining binding (cell-free assay, competition with immobilised ligand; 1 µM): 100%

CN(C)c1nccc(-c2cnn3ncccc23)n1
remaining binding (binding; 1 µM): 100%

c1cncc(-c2cccc(Nc3nccc(NC4CCCCC4)n3)c2)c1
remaining binding (binding, competition with immobilised ligand; 10 µM): 96%

CCN1CCN(Cc2ccc(C(=O)Nc3ccc(C)c(Oc4ccc5c(c4)CC(=O)N5)c3)cc2C(F)(F)F)CC1
remaining binding (binding, competition with immobilised ligand; 1 µM): 70%

CN(CCCC(F)(F)F)c1nccc(-c2cnn3ncccc23)n1
remaining binding (binding; 1 µM): 93%

O=C(c1ccc(Nc2ncc(Cl)c(-c3cc4ccccc4s3)n2)cc1)N1CCC(N2CCCC2)CC1
remaining binding (binding, competition with immobilised ligand; 1 µM): 87%

CCOC(=O)c1cc2cc(-c3cc(C(=O)NCc4ccc(C(=O)O)cc4)nn3C)ccc2[nH]1
remaining binding (cell-free assay, competition with immobilised ligand; 0.1 µM): 100%

N[C@H]1CCN(c2nccc(-c3cnn4ncccc34)n2)C1
remaining binding (binding; 1 µM): 91%
